Results: ChEMBL document CHEMBL3997810, “A Novel Potent Anticancer Compound Optimized from a Natural Oridonin Scaffold Induces Apoptosis and Cell Cycle Arrest through the Mitochondrial Pathway” (J Med Chem, 2017)
The source made the active and inactive calls. The rule behind the calls is not given here.

Columns and labels:
[1] = Selectivity ratio of IC50 for human KB/CP4 cells to IC50 for human KB-3-1 cells
[2] = system: Bel-7402; experiment: Antiproliferative activity against human Bel7402 cells at 1 uM after 72 hrs by MTT assay; assay type: functional, cell-based
[3] = system: Mus musculus; experiment: Hepatotoxicity in Balb/c nude mouse xenografted with human MCF7 cells assessed as morphological changes in liver at 20 mg/kg/day, iv for 4 weeks by hematoxylin and eosin staining based microscopic method; assay type: toxicity, organism-based; conditions: in vivo, 672 h
Summary of the method: (§1)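 Male BALB/c nude mice (6 weeks old) carrying subcutaneous MCF-7 xenografts (1 × 10^6 cells). Dosed iv 20 mg/kg daily for 28 days in 10% DMF/2% poloxamer/88% saline; six mice per group. Organs then fixed in 4% paraformaldehyde, paraffin-embedded, cut at 5 μm, stained with Harris hematoxylin and eosin-phloxine, and examined by light microscopy.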

[4] = system: Mus musculus; experiment: Nephrotoxicity in Balb/c nude mouse xenografted with human MCF7 cells assessed as morphological changes in kidney at 20 mg/kg/day, iv for 4 weeks by hematoxylin and eosin staining based microscopic method; assay type: toxicity, organism-based; conditions: in vivo, 672 h
Summary of the method: (§2)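 Male BALB/c nude mice aged six weeks received 1 × 10^6 MCF-7 cells subcutaneously in the right flank. After 7 d they were randomized and dosed 20 mg/kg iv once daily in 10% DMF/2% poloxamer/88% saline; saline control. Heart, liver, spleen, lung and kidney were fixed in 4% paraformaldehyde, paraffin-embedded, sectioned at 5 μm, H&E stained and examined microscopically.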

[5] = system: BEL-7404 tumor cell line; experiment: Antiproliferative activity against human Bel7404 cells after 48 hrs by MTT assay; assay type: functional, cell-based; conditions: BEL-7404, 48 h
Summary of the method: (§3)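 Colorimetric MTT assay. KB-3-1, NCI-H460 and Bel-7404 cells were seeded at 4000 cells/well; resistant KB/CP4, NCI-H460/MX20 and Bel-7404/CP20 were seeded at 7000 cells/well. Cells were pre-incubated 24 h at 37 °C, 5% CO2, then exposed to a compound concentration series for 48 h with DMSO ≤0.25%. Absorbance read at 570 nm. Quadruplicate wells, three repeats; means ± SD.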

[6] = system: MCF7; experiment: Antitumor activity against human MCF7 cells xenografted in Balb/c nude mouse assessed as tumor growth inhibition at 20 mg/kg/day, iv for 4 weeks relative to control; assay type: functional; conditions: 672 h, read-out: TGI
Summary of the method: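 Six-week-old male BALB/c nude mice received 1 × 10^6 MCF-7 cells subcutaneously in the right flank. After 7 d of tumor growth, mice were randomized into groups of six. Dosing was 20 mg/kg iv once daily for 28 days in 10% DMF/2% poloxamer/88% saline. Tumor volume (L × W²/2) and body weight were recorded every 2 days. Inhibition = (1 − mean treated/control tumor weight) × 100%.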

[7] = system: Mus musculus; experiment: Cardiotoxicity in Balb/c nude mouse xenografted with human MCF7 cells assessed as morphological changes in heart at 20 mg/kg/day, iv for 4 weeks by hematoxylin and eosin staining based microscopic method; assay type: toxicity, organism-based; conditions: in vivo, 672 h
Summary of the method: as §1

[8] = Antiproliferative activity against human BEL7404/CP20 cells after 48 hrs by MTT assay; assay type: functional, cell-based; conditions: BEL7404/CP20, 48 h
Summary of the method: as §3

[9] = system: MCF7; experiment: Cytotoxicity against human MCF7 cells at 10 to 50 uM after 24 hrs by LDH assay; assay type: functional, cell-based
Summary of the method: (§4)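 Membrane integrity assay on MCF-7 and Bel-7402 cells seeded at ~5 × 10^3 per well for 24 h, then given compounds at 10, 20 or 50 μM. Culture medium collected and assayed with CytoTox-ONE LDH reagent for 10 min, followed by stop solution. Fluorescence read at Ex 560/Em 590 nm. Expressed as percentage of unstimulated cells.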

[10] = system: MCF7; experiment: Antiproliferative activity against human MCF7 cells after 72 hrs by MTT assay; assay type: functional, cell-based; conditions: MCF7, 72 h
Summary of the method: (§5)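 MGC-803 and MCF-7 cells grown in DMEM (MCF-7 with 1× NEAA); Bel-7402 and K562 grown in RPMI 1640; all media with 10% FBS. Cells seeded at 3500/well, pre-incubated 24 h, then exposed to compounds in fresh medium (DMSO ≤0.25%) for 72 h at 37 °C. MTT read-out at 570 nm. Quadruplicate wells, repeated three times; means ± SD (n = 3).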

[11] = system: Mus musculus; experiment: Toxicity in Balb/c nude mouse xenografted with human MCF7 cells assessed as morphological changes in spleen at 20 mg/kg/day, iv for 4 weeks by hematoxylin and eosin staining based microscopic method; assay type: organism-based; conditions: in vivo, 672 h
Summary of the method: as §2

[12] = Antiproliferative activity against human NCI-H460/MX20 cells after 48 hrs by MTT assay; assay type: functional, cell-based; conditions: NCI-H460/MX20, 48 h
Summary of the method: as §3

[13] = system: Mus musculus; experiment: Toxicity in Balb/c nude mouse xenografted with human MCF7 cells assessed as morphological changes in lungs at 20 mg/kg/day, iv for 4 weeks by hematoxylin and eosin staining based microscopic method; assay type: organism-based; conditions: in vivo, 672 h
Summary of the method: as §2

[14] = Antiproliferative activity against human KB/CP4 cells after 48 hrs by MTT assay; assay type: functional, cell-based; conditions: KB/CP4, 48 h
Summary of the method: as §3

[15] = system: Bel-7402; experiment: Antiproliferative activity against human Bel7402 cells after 72 hrs by MTT assay; assay type: functional, cell-based; conditions: Bel-7402, 72 h
Summary of the method: as §5

[16] = system: Bel-7402; experiment: Cytotoxicity against human Bel7402 cells at 10 to 50 uM after 24 hrs by LDH assay; assay type: functional, cell-based
Summary of the method: as §4

[17] = system: Mus musculus; experiment: Toxicity in Balb/c nude mouse xenografted with human MCF7 cells assessed as changes in body weight at 20 mg/kg/day, iv for 4 weeks measured once in 2 days during compound dosing; assay type: organism-based; conditions: in vivo
Summary of the method: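 Mice received 1 × 10^6 tumor cells subcutaneously in the right flank: MCF-7 in male BALB/c nude mice aged six weeks, H22 in male ICR mice aged five weeks. After 7 d they were randomized (six or eight per group). Dosing was 20 mg/kg iv daily in 10% DMF/2% poloxamer/88% saline for 21 or 28 days; saline control. Body weight was recorded every 2 days.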

[18] = system: K562; experiment: Antiproliferative activity against human K562 cells after 72 hrs by MTT assay; assay type: functional, cell-based; conditions: K562, 72 h
Summary of the method: as §5

[19] = system: KB 3-1; experiment: Antiproliferative activity against human KB-3-1 cells after 48 hrs by MTT assay; assay type: functional, cell-based; conditions: KB 3-1, 48 h
Summary of the method: as §3

[20] = system: MGC-803; experiment: Antiproliferative activity against human MGC803 cells after 72 hrs by MTT assay; assay type: functional, cell-based; conditions: MGC-803, 72 h
Summary of the method: as §5

[21] = system: NCI-H460; experiment: Antiproliferative activity against human NCI-H460 cells after 48 hrs by MTT assay; assay type: functional, cell-based; conditions: NCI-H460, 48 h
Summary of the method: as §3

[22] = Selectivity ratio of IC50 for human L02 cells to IC50 for human Bel7402 cells

SMILES	Activity [3]	Activity [4]	IC50 [5] [µM]	inhibition in vivo at 20 mg/kg/day [6] [%]	Activity [7]	IC50 [8] [µM]	Activity [9]	IC50 [10] [µM]	Activity [11]	IC50 [12] [µM]	Activity [13]	IC50 [14] [µM]	IC50 [15] [µM]	Activity [16]	Activity [17]	IC50 [18] [µM]	IC50 [19] [µM]	IC50 [20] [µM]	IC50 [21] [µM]	other results
C=C1C(=O)[C@]23[C@H](O)[C@H]1CC[C@H]2[C@]12C=CCC(C)(C)[C@H]1[C@H](O)[C@]3(O)OC2	Non-Toxic	Non-Toxic	3.91	61.6	Non-Toxic	4.98	inactive	1.99	Non-Toxic	11.1	Non-Toxic	2.98	1.59	inactive	Non-Toxic	0.22	5.16	1.22	2.69	Ratio IC50 [1]: <1; Activity [2]: Active
C=C1C(=O)[C@]23[C@H](O)[C@H]1CC[C@H]2[C@@]12CO[C@]3(O)[C@@H](O)[C@@H]1C(C)(C)CC[C@@H]2O [ORIDONIN]	Non-Toxic	Non-Toxic	17.9	58.9	Non-Toxic	17.2	inactive	17.9	Non-Toxic	25.9	Non-Toxic	10.8	5.41	inactive	Non-Toxic	4.33	13.2	9.06	20.5	Ratio IC50 [22]: 6
